Where two headings read alike, the source gives them in different places.
Legend:
MCF-7 = assay: In vitro anticancer activity, MTT assay, MCF-7; format: cell-based; conditions: for IC50: Homo sapiens, MCF7, 48 h, read-out: IC50 MCF-7; for anticancer activity against MCF-7 cells (in words): MTT, 48 h exposure, compared with the standard cisplatin
HeLa = assay: In vitro anticancer activity, MTT assay, HeLa; format: cell-based, human; conditions: for IC50: Homo sapiens, HeLa, 48 h; for anticancer activity against HeLa cells (in words): MTT, 48 h exposure, compared with the standard cisplatin
Summary of the method: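 HeLa cells came from NCCS and were kept in MEM with 10% FBS at 37 °C and 5% CO2. Cells were seeded at 10,000/well in 5% FBS medium and left 24 h to attach. DMSO solutions were diluted in serum-free medium to 6.25–100 µM (five concentrations) and applied for 48 h, in triplicate. MTT was added for 4 h at 37 °C, formazan dissolved in DMSO, and A570 read. % inhibition was taken against untreated control. IC50 came from nonlinear regression against log concentration.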

α-amylase = assay: α-Amylase assay; format: biochemical; conditions: compared to the standard acarbose; 50-1000 μm
Summary of the method: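 α-Amylase was used at 0.1 mg/mL in PBS (0.02 mol/L, pH 6.8). Enzyme was preincubated with the test solution at 37 °C for 5 min. The reaction was started with 1.0% (w/v) starch. It was stopped with DNS reagent (1% dinitrosalicylic acid, 0.05% Na2SO3, 1% NaOH), then heated at 100 °C for 5 min and cooled to room temperature. Absorbance was read at 540 nm.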

[1] = read-out: IC50 values, range over MCF-7 and HeLa cells

IC50 (MCF-7)	IC50 (HeLa; read-out: IC50 HeLa)	inhibitory activity against α-amylase (in words) (α-amylase)	IC50 (HeLa; [1])	SMILES	anticancer activity against MCF-7 cells (in words) (MCF-7)	anticancer activity against HeLa cells (in words) (HeLa)
81.6 µM	79.7 µM	moderate activities	–	O=C(Nc1ccc(F)cc1)Nc1cccc(-c2nnc(C3CCCCC3)o2)c1 [Compound 6a, 1-[3-(5-Cyclohexyl-[1,3,4]oxadiazol-2-yl)-phenyl]-3-(4-fluoro-phenyl)-urea]	good activity	good activity
23.5 µM	30.4 µM	moderate activities	23.5 to 45.6 µM	Cc1ccc(NC(=O)Nc2cccc(-c3nnc(C4CCCCC4)o3)c2)cc1 [Compound 6b, 1-[3-(5-Cyclohexyl-[1,3,4]oxadiazol-2-yl)-phenyl]-3-p-tolyl-urea]	significant activity	significant activity
28.6 µM	45.6 µM	–	23.5 to 45.6 µM	COc1cccc(NC(=O)Nc2cccc(-c3nnc(C4CCCCC4)o3)c2)c1 [Compound 6c, 1-[3-(5-Cyclohexyl-[1,3,4]oxadiazol-2-yl)-phenyl]-3-(3-methoxy-phenyl)-urea]	significant activity	significant activity
≥ 100 µM	≥ 100 µM	–	–	O=C(Nc1cccc(-c2nnc(C3CCCCC3)o2)c1)c1ccc(Cl)cc1 [Compound 7a, 4-Chloro-N-[3-(5-cyclohexyl-[1,3,4]oxadiazol-2-yl)-phenyl]-benzamide]	–	–
≥ 100 µM	≥ 100 µM	–	–	Cc1ccc(C(=O)Nc2cccc(-c3nnc(C4CCCCC4)o3)c2)cc1 [Compound 7b, N-[3-(5-Cyclohexyl-[1,3,4]oxadiazol-2-yl)-phenyl]-4-methyl-benzamide]	–	–
78.3 µM	80.1 µM	–	–	O=C(Cc1ccccc1F)Nc1cccc(-c2nnc(C3CCCCC3)o2)c1 [Compound 7c, N-[3-(5-Cyclohexyl-[1,3,4]oxadiazol-2-yl)-phenyl]-2-(2-fluoro-phenyl)acetamide]	good activity	good activity
62.4 µM	58.8 µM	moderate activities	–	O=C(Nc1cccc(-c2nnc(C3CCCCC3)o2)c1)c1cc(F)cc(F)c1 [Compound 7d, N-[3-(5-Cyclohexyl-[1,3,4]oxadiazol-2-yl)-phenyl]-3,5-difluoro-benzamide]	good activity	good activity
≥ 100 µM	≥ 100 µM	moderate activities	–	O=C(Nc1cccc(-c2nnc(C3CCCCC3)o2)c1)c1cnccn1 [Compound 7e, Pyrazine-2-carboxylic acid [3-(5-cyclohexyl-[1,3,4]oxadiazol-2-yl)-phenyl]-amide]	–	–
≥ 100 µM	100 µM	better than all other compounds	–	O=C(Cc1c[nH]c2ccccc12)Nc1cccc(-c2nnc(C3CCCCC3)o2)c1 [Compound 7f, N-[3-(5-Cyclohexyl-[1,3,4]oxadiazol-2-yl)-phenyl]-2-(1H-indol-3-yl)-acetamide]	–	–
≥ 100 µM	≥ 100 µM	moderate activities	–	O=C(Nc1cccc(-c2nnc(C3CCCCC3)o2)c1)C1CCCC1 [Compound 7g, Cyclopentane carboxylic acid [3-(5-cyclohexyl-[1,3,4]oxadiazol-2-yl)-phenyl]-amide]	–	–
≥ 100 µM	≥ 100 µM	–	–	O=C(Nc1cccc(-c2nnc(C3CCCCC3)o2)c1)c1ccco1 [Compound 7h, Furan-2-carboxylic acid [3-(5-cyclohexyl-[1,3,4]oxadiazol-2-yl)-phenyl]-amide]	–	–
≥ 100 µM	≥ 100 µM	–	–	O=C(C=Cc1ccco1)Nc1cccc(-c2nnc(C3CCCCC3)o2)c1 [Compound 7i, N-[3-(5-Cyclohexyl-[1,3,4]oxadiazol-2-yl)-phenyl]-3-furan-2-yl-acrylamide]	–	–
≥ 100 µM	≥ 100 µM	–	–	Cc1ccc(S(=O)(=O)Nc2cccc(-c3nnc(C4CCCCC4)o3)c2)cc1 [Compound 8a, N-[3-(5-Cyclohexyl-[1,3,4]oxadiazol-2-yl)-phenyl]-4-methyl-benzenesulphonamide]	–	–
60.9 µM	62.9 µM	–	–	CC(C)(C)c1ccc(S(=O)(=O)Nc2cccc(-c3nnc(C4CCCCC4)o3)c2)cc1 [Compound 8b, 4-tert-Butyl-N-[3-(5-cyclohexyl-[1,3,4]oxadiazol-2-yl)-phenyl]-benzenesulphonamide]	good activity	good activity
≥ 100 µM	≥ 100 µM	better than all other compounds	–	O=S(=O)(Nc1cccc(-c2nnc(C3CCCCC3)o2)c1)c1cc(Cl)cc(Cl)c1 [Compound 8c, 3,5-Dichloro-N-[3-(5-cyclohexyl-[1,3,4]oxadiazol-2-yl)-phenyl]-benzenesulphonamide]	–	–
